{"source": "ChEMBL document CHEMBL1147858", "about": "“Short-chain 3-ketoceramides, strong apoptosis inducers against human leukemia HL-60 cells” (Bioorg Med Chem, 2007)", "format_in_all_cases": "functional, cell-based", "settings_in_all_cases": "Homo sapiens", "key": {"HL-60 [1]": {"tested_on": "HL-60", "assay": "Effect on apoptosis in HL60 cells assessed as caspase-3 activation at 5 uM by Western blot analysis", "outline": "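HL-60 cells exposed 2–6 h (also 30–90 min) to compound, ethanol vehicle (final EtOH 0.1%); cells pelleted, PBS-washed twice, lysed in urea/SDS/β-mercaptoethanol buffer, boiled 3 min, run on 14% SDS-PAGE, PVDF blot probed with rabbit polyclonal anti-caspase-3 and alkaline phosphatase-coupled goat anti-rabbit; pro- versus active caspase-3 bands read.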"}, "HL-60 [2]": {"tested_on": "HL-60", "assay": "Effect on apoptosis in HL60 cells assessed as mitochondrial cytochrome C release at 5 uM by Western blot analysis", "outline": "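HL-60 cells (6 × 10^6 cells/mL) treated for various periods, ethanol vehicle; PBS-washed, Dounce-homogenized in HEPES/KCl/EDTA/EGTA/DTT buffer with protease inhibitors; 1000g spin removes nuclei/heavy membranes, mitochondria-rich fraction pelleted, supernatant spun at 100,000g for cytosol; both fractions immunoblotted with anti-cytochrome c.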"}, "HL-60 [3]": {"tested_on": "HL-60", "assay": "Antileukemic effect against HL60 cells assessed as cell survival at 1 uM after 6 hrs by MTT assay relative to C2-Cer", "outline": "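Serum-free RPMI 1640 HL-60 suspension (0.4–1 × 10^6 cells/mL after two washes), […] per well; compounds added from ethanol stocks (1–20 mM), final EtOH 0.1%, vehicle control 0.1% EtOH; 6 h exposure; MTT (10 µL of 5 mg/mL) added 2 h before end; formazan dissolved with 0.04 M HCl in isopropanol.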"}, "HL-60 [4]": {"tested_on": "HL-60", "assay": "Induction of apoptosis in HL60 cells assessed as DNA fragmentation at 5uM", "outline": "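HL-60 cells (2 × 10^6 cells/2 mL) exposed for various periods, ethanol vehicle; lysed in Tris/EDTA/0.5% Triton X-100, soluble lysate treated with RNase A (0.2 mg/mL, 1 h, 37 °C) then proteinase K (0.2 mg/mL, 50 °C, 30 min); DNA isopropanol-precipitated overnight at −20 °C, run on 2.0% agarose at 50 V, ethidium bromide stained, UV visualized.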"}}, "note": "The source made the active and inactive calls. The rule behind the calls is not given here.", "data": [{"smiles": "CCCCCCCCCCC/C=C/C=C/C(=O)[C@H](CO)NC(C)=O", "values": [{"measurement": "Activity", "setting": "HL-60 [1]", "result": "Active"}, {"measurement": "Activity", "setting": "HL-60 [2]", "result": "Active"}, {"measurement": "Activity", "setting": "HL-60 [3]", "result": "inactive"}]}, {"smiles": "CCCCCCCCCCCCC/C=C/C(=O)[C@H](COC)NC(C)=O", "values": [{"measurement": "Activity", "setting": "HL-60 [1]", "result": "Active"}, {"measurement": "Activity", "setting": "HL-60 [4]", "result": "Active"}, {"measurement": "Activity", "setting": "HL-60 [2]", "result": "Active"}, {"measurement": "Activity", "setting": "HL-60 [3]", "result": "Active"}]}, {"smiles": "CCCCCCCCCCCCC/C=C/C(=O)[C@H](CO)NC(C)=O", "values": [{"measurement": "Activity", "setting": "HL-60 [1]", "result": "Active"}, {"measurement": "Activity", "setting": "HL-60 [4]", "result": "Active"}, {"measurement": "Activity", "setting": "HL-60 [2]", "result": "Active"}, {"measurement": "Activity", "setting": "HL-60 [3]", "result": "Active"}]}]}
